According to ChEMBL document CHEMBL3414544, “PAINS in the assay: chemical mechanisms of assay interference and promiscuous enzymatic inhibition observed during a sulfhydryl-scavenging HTS” (J Med Chem, 2015):
Calls of active or inactive are those of the source.

How the values were obtained:
[1] = Fluorescence quenching in HTS buffer with […] CoA assessed as fluorescence signal reduction at 10 uM after 10 mins; format: physicochemical
[2] = Fluorescence quenching assessed as fluorescence signal reduction at 10 uM after 10 mins; format: physicochemical
Method in brief: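 CPM (20 μM final) and CoA (5 μM final) reacted to completion in assay buffer (stable plateau, usually ~5 min); adduct solution added to wells preplated with compound; shaken 5 min, equilibrated 5 min at room temperature; fluorescence intensity read as percent signal reduction versus DMSO controls. Flagged as quencher at >20% signal reduction at 10 μM final compound.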

[3] = Fluorescence quenching in HTS buffer assessed as fluorescence signal reduction at 10 uM after 10 mins; format: physicochemical
[4] = biological target: T1, Histone acetyltransferase RTT109 (Saccharomyces cerevisiae (strain ATCC 204508 / S288c) (Baker's yeast)) (UniProt Q07794); assay: Inhibition of Vps75-stimulated recombinant Saccharomyces cerevisiae histone acetyltransferase Rtt109 assessed as H3K56 acetylated product at […] after 45 mins by Slot bolt inhibiton assay
T1 sequence (whole entry): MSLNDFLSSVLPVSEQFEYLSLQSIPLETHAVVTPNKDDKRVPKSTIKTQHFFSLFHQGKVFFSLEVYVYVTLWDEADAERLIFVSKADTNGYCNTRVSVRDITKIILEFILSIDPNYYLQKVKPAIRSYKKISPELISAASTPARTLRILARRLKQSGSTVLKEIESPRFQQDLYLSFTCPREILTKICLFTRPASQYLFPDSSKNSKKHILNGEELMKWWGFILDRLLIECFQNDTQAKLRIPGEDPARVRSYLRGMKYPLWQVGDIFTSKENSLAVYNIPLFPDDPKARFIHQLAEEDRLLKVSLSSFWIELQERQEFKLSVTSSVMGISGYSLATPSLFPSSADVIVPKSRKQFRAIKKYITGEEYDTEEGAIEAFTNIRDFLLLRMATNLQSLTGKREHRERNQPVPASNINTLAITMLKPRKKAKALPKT

[5] = Fluorescence quenching in HTS buffer with 20 uM 7-diethylamino-3-(4'-maleimidyl-phenyl)-4-methylcoumarin assessed as fluorescence signal reduction at 10 uM after 10 mins; format: physicochemical
[6] = biological target: T1, Histone acetyltransferase RTT109 (Saccharomyces cerevisiae (strain ATCC 204508 / S288c) (Baker's yeast)); assay: Inhibition of Vps75-stimulated recombinant Saccharomyces cerevisiae histone acetyltransferase Rtt109 assessed as H3K27 acetylated product at […] after 45 mins by Slot bolt inhibiton assay
[7] = biological target: T2, Histone acetyltransferase RTT109 (Saccharomyces cerevisiae (strain ATCC 204508 / S288c) (Baker's yeast), UniProt Q07794); assay: Inhibition of Vps75-stimulated recombinant Saccharomyces cerevisiae histone acetyltransferase Rtt109 using Asf1-dH3-H4 as substrate assessed as coenzyme A production after 45 mins by CPM based HTS assay; conditions: read-out: IC50
T2 sequence (Q07794 whole entry): T1 sequence (whole entry)
Method in brief: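 Recombinant Rtt109–Vps75 at 50 nM, with Asf1–dH3–H4 as substrate and acetyl-CoA as acetyl donor. Buffer contained freshly prepared 0.01% Triton X-100. The CoA product was detected by fluorescence of its CPM adduct. Plates had Z′ ≥0.5. IC50 came from a four-parameter variable-slope fit.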

Row | SMILES | Activity [1] | Activity [2] | Activity [3] | Activity [4] | Activity [5] | Activity [6] | IC50 [7] [µM]
1 | CC(C)c1ccc(S(=O)(=O)Nc2ccc(O)c(Sc3nc[nH]n3)c2)cc1 | Not Active | Not Active | Not Active | inactive | Not Active | inactive | 200
2 | O=[N+]([O-])c1cccc(S(=O)(=O)Nc2cc(Br)c(O)c3ccccc23)c1 | Not Active | Not Active | Not Active | Active | Not Active | Active | 5.4
3 | [Br-].c1ccc(CNc2nc(-c3ccccc3)[n+](-c3ccccc3)s2)cc1 | Not Active | Not Active | Not Active | Active | Not Active | Active | 2.4
4 | O=[N+]([O-])c1c(Sc2ncnc3[nH]cnc23)cc(Cl)c2nsnc12 | Not Active | Not Active | Not Active | Active | Not Active | Active | 2.2
5 | O=C1CC(Sc2nc[nH]n2)C(=O)N1c1ccccc1 (stereo not given) | Not Active | Not Active | Not Active | Active | Not Active | Active | 15
6 | O=S(=O)(Nc1cc(Sc2nc[nH]n2)c(O)c2ccccc12)c1ccccc1 | Not Active | Not Active | Not Active | Active | Not Active | Active | 1.4
7 | O=[N+]([O-])c1ccc(Sc2nnc[nH]2)c2nsnc12 | Not Active | Not Active | Not Active | Active | Not Active | Active | 1.7
8 | O=S(=O)(C[n+]1sc(Nc2ccccc2)nc1-c1ccccc1)c1ccc2ccccc2c1.[Br-] | Not Active | Not Active | Not Active | inactive | Not Active | inactive | 28
9 | CN(C)c1nc(-c2ccccc2)[n+](C)s1.[O-][Cl+3]([O-])([O-])[O-] | Not Active | Not Active | Not Active | Active | Not Active | Active | 5.3
10 | O=C1C=CC(=O)N1c1ccc2ccccc2c1 | Not Active | Not Active | Not Active | Active | Not Active | Active | 3.6
11 | O=[N+]([O-])c1ccc(Sc2nnnn2-c2ccccc2)c2nonc12 | Not Active | Not Active | Not Active | Active | Not Active | Active | 0.45
12 | COc1ccc(-c2nnc(Sc3ccc([N+](=O)[O-])c4nonc34)[nH]2)cc1 | Not Active | Not Active | Not Active | Active | Not Active | Active | 2.3
13 | COc1ccc(N2C(=O)CC(Sc3n[nH]c(-c4ccccc4)n3)C2=O)cc1 (stereo not given) | Not Active | Not Active | Not Active | Active | Not Active | Active | 21
14 | O=C1C=CC(=O)N1c1cccc(F)c1 | Not Active | Not Active | Not Active | Active | Not Active | Active | 6.1
15 | COc1ccc(N2C(=O)CC(Sc3n[nH]c(-c4ccc(C)cc4)n3)C2=O)cc1 (stereo not given) | Not Active | Not Active | Not Active | Active | Not Active | Active | 10
16 | O=S(=O)(Nc1cc(Br)c(O)c2ccccc12)c1ccc(F)cc1 | Not Active | Not Active | Not Active | Active | Not Active | Active | 4.4
17 | O=C1C=CC(=O)N1c1ccc(Br)cc1 | Not Active | Not Active | Not Active | Active | Not Active | Active | 3
18 | COc1ccc(N2C(=O)C=CC2=O)cc1 | Not Active | Not Active | Not Active | Active | Not Active | Active | 9.2
19 | O=[N+]([O-])c1cccc(S(=O)(=O)Nc2cc(SCc3ccccc3)c(O)c3ccccc23)c1 | Not Active | Not Active | Not Active | Active | Not Active | Active | 2
20 | O=S(=O)(Nc1cc(SCc2ccco2)c(O)c2ccccc12)c1ccccc1 | Not Active | Not Active | Not Active | Active | Not Active | Active | 2.1
21 | O=S(=O)(C[n+]1sc(N(c2ccccc2)c2ccccc2)nc1-c1ccccc1)c1ccccc1.[Br-] | Not Active | Not Active | Not Active | inactive | Not Active | inactive | 50
22 | O=C(O)CSc1cc(Cl)c2nonc2c1[N+](=O)[O-] | Not Active | Not Active | Not Active | Active | Not Active | Active | 17
23 | O=C1C=CC(=O)N1c1ccc(Oc2ccccc2)cc1 | Not Active | Not Active | Not Active | Active | Not Active | Active | 3
24 | O=S(=O)(Nc1cc(Sc2nc[nH]n2)c(O)c2ccccc12)c1ccc(Cl)cc1 | Not Active | Not Active | Not Active | inactive | Not Active | Active | 1.4
25 | COc1ccc(-c2nnc(Sc3ccc([N+](=O)[O-])c4nonc34)o2)cc1 | Not Active | Not Active | Not Active | Active | Not Active | Active | 0.96
